Measurements: ChEMBL document CHEMBL4316619 (Bioorg Med Chem Lett, 2019)
Active and inactive are the calls of the source. No cut-off for these calls is given here.

Key:
[1] = test system: Influenza A virus; assay: Antiviral activity against Influenza A virus A/PR/8/34 (H1N1) infected in MDCK cells assessed as fold reduction in virus titer at 10 uM measured after 48 hrs by hemagglutination assay relative to control; type: functional, A/Puerto Rico/8/1934(H1N1)
How it was run: (§1)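 MDCK cells were infected with A/PR/8/34 (H1N1) at MOI 0.1 and incubated with compound for 48 h. Supernatant virus was then quantified by hemagglutination assay and standard TCID50 analysis. The single-concentration screen used 10 μM and reports fold reduction in titer. Dose-response runs used triplicate cultures, with percent titer decrease back-calculated from TCID50.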

[2] = test system: Saccharomyces cerevisiae; assay: Effect on growth of Yeast 9526-6-2 harboring pYES at 50 uM measured up to 60 hrs; type: organism-based; details: in vivo
How it was run: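 Control yeast carrying empty pYES and NS1-expressing NS1-pYES strain grown with DMSO or compound at 50 μM. Growth measured as OD600 at 22, 42 and 60 h.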

[3] = test system: Influenza A virus; assay: Effect on NS1 protein expression in Influenza A virus A/PR/8/34 (H1N1) infected in MDCK cells at 20 uM by Western blot analysis; type: functional, organism-based; details: A/Puerto Rico/8/1934(H1N1)
How it was run: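 MDCK cells, uninfected or infected with A/PR/8/34, treated with DMSO or compound at 20 μM. NS1 protein detected by Western blot, with α-tubulin as loading control.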

[4] = target: Non-structural protein 1 (Influenza A virus (strain A/Puerto Rico/8/1934 H1N1)) (UniProt P03496); assay: Inhibition of Influenza A virus A/PR/8/34 (H1N1) NS1 expressed in 293 cells assessed as increase in poly(I:C)-induced IFN-beta reporter activity treated 16 hrs […] measured after 24 hrs by luciferase reporter gene assay; type: cell-based; details: Influenza A virus (A/Puerto Rico/8/1934(H1N1))
How it was run: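 293 cells co-transfected with a human IFN-β promoter-driven firefly luciferase reporter and NS1 expression constructs. At 16 h post-transfection, poly(I:C) 50 μg/mL plus compound (20 μM) or 1% DMSO added for a further 24 h; luciferase read by luminometer. Untransfected cells serve as baseline.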

[5] = target: Luciferin 4-monooxygenase (Photinus pyralis) (UniProt P08659); assay: Effect on firefly luciferase activity expressed in 293 cells at 50 uM by luminescence assay; type: cell-based
[6] = Stability of the compound in mouse liver microsomes assessed as parent compound remaining measured immediately; type: ADME, Microsome; details: read-out: Stability
How it was run: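 Mouse liver microsomes; percent parent compound remaining measured at 0, 15 and 30 min.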

[7] = Apparent permeability across basolateral to apical side in human Caco2 cells measured after 2 hrs; type: ADME, cell-based; details: caco-2, 2 h
How it was run: (§2)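 Permeability was measured across Caco-2 monolayers in both directions, apical to basolateral and basolateral to apical. […] Runs were done with and without 3% BSA, and mass recovery (%) was reported for each direction. Efflux ratio = Papp B→A / Papp A→B.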

[8] = test system: Influenza A virus; assay: Antiviral activity against Influenza A virus A/PR/8/34 (H1N1) infected in MDCK cells assessed as 3-log reduction in virus titer measured after 48 hrs by hemagglutination assay; type: functional, A/Puerto Rico/8/1934(H1N1); how it was run: as §1
[9] = Apparent permeability across apical to basolateral side in human Caco2 cells assessed as drug recovery; type: ADME, cell-based; details: caco-2; how it was run: as §2
[10] = Apparent permeability across basolateral to apical side in human Caco2 cells assessed as drug recovery; type: ADME, cell-based; details: caco-2; how it was run: as §2
[11] = Apparent permeability across apical to basolateral side in human Caco2 cells assessed as drug recovery in presence of 3% BSA; type: ADME, cell-based; details: caco-2; how it was run: as §2
[12] = Tmax in C57BL/6 mouse plasma at 30 mg/kg, ip; type: ADME, organism-based; details: mouse, in vivo
How it was run: (§3)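 Male C57BL/6 mice, single intraperitoneal 30 mg/kg dose, N=3. Plasma, liver and lung concentrations followed over time to give concentration-time profiles, from which Tmax, Cmax, terminal t1/2, AUClast and AUCINF were derived.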

[13] = Cmax in C57BL/6 mouse plasma at 30 mg/kg, ip; type: ADME, organism-based; set-up: dose 30 mg/kg, route intraperitoneal; details: mouse, in vivo
How it was run: (§4)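 Male C57BL/6 mice received a single intraperitoneal dose of 30 mg/kg (N=3). Compound concentrations were followed over time in plasma, liver and lung. Tmax, Cmax, terminal t1/2, AUClast and AUCINF were derived from the mean concentration-time profiles.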

[14] = Terminal half life in C57BL/6 mouse plasma at 30 mg/kg, ip; type: ADME, organism-based; details: mouse, in vivo; how it was run: as §3
[15] = AUClast in C57BL/6 mouse plasma at 30 mg/kg, ip; type: ADME, organism-based; set-up: dose 30 mg/kg, route intraperitoneal, time 0 - last; how it was run: as §4
[16] = Cmax in C57BL/6 mouse liver at 30 mg/kg, ip; type: ADME, organism-based; set-up: dose 30 mg/kg, route intraperitoneal; how it was run: as §4
[17] = Tmax in C57BL/6 mouse lung at 30 mg/kg, ip; type: ADME, organism-based; how it was run: as §3
[18] = Cmax in C57BL/6 mouse lung at 30 mg/kg, ip; type: ADME, organism-based; set-up: dose 30 mg/kg, route intraperitoneal; how it was run: as §4
[19] = Terminal half life in C57BL/6 mouse lung at 30 mg/kg, ip; type: ADME, organism-based; details: read-out: beta t1/2 (converted); how it was run: as §3
[20] = AUClast in C57BL/6 mouse lung at 30 mg/kg, ip; type: ADME, organism-based; set-up: dose 30 mg/kg, route intraperitoneal, time 0 - last; how it was run: as §4
[21] = AUC (infinity) in C57BL/6 mouse lung at 30 mg/kg, ip; type: ADME, organism-based; set-up: dose 30 mg/kg, route intraperitoneal, time infinity; how it was run: as §4
[22] = Drug level in C57BL/6 mouse plasma at 30 mg/kg, ip measured at 0.25 hrs; type: ADME, organism-based; how it was run: as §3
[23] = Drug level in C57BL/6 mouse plasma at 30 mg/kg, ip measured at 1 hrs; type: ADME, organism-based; how it was run: as §3
[24] = Drug level in C57BL/6 mouse plasma at 30 mg/kg, ip measured at 12 hrs; type: ADME, organism-based; how it was run: as §3
[25] = Drug level in C57BL/6 mouse plasma at 30 mg/kg, ip measured at 24 hrs; type: ADME, organism-based; how it was run: as §3
[26] = Drug level in C57BL/6 mouse liver at 30 mg/kg, ip measured at 0.083 hrs; type: ADME, organism-based; details: in vivo; how it was run: as §4
[27] = Drug level in C57BL/6 mouse liver at 30 mg/kg, ip measured at 0.25 hrs; type: ADME, organism-based; details: in vivo; how it was run: as §4
[28] = Drug level in C57BL/6 mouse liver at 30 mg/kg, ip measured at 0.5 hrs; type: ADME, organism-based; details: in vivo; how it was run: as §4
[29] = Drug level in C57BL/6 mouse liver at 30 mg/kg, ip measured at 1 hrs; type: ADME, organism-based; details: in vivo; how it was run: as §4
[30] = Drug level in C57BL/6 mouse liver at 30 mg/kg, ip measured at 2 hrs; type: ADME, organism-based; details: in vivo; how it was run: as §4
[31] = Drug level in C57BL/6 mouse liver at 30 mg/kg, ip measured at 8 hrs; type: ADME, organism-based; details: in vivo; how it was run: as §4
[32] = Drug level in C57BL/6 mouse liver at 30 mg/kg, ip measured at 12 hrs; type: ADME, organism-based; details: in vivo; how it was run: as §4
[33] = Drug level in C57BL/6 mouse liver at 30 mg/kg, ip measured at 24 hrs; type: ADME, organism-based; details: in vivo; how it was run: as §4
[34] = Drug level in C57BL/6 mouse liver at 30 mg/kg, ip measured at 48 hrs; type: ADME, organism-based; details: in vivo; how it was run: as §4
[35] = Drug level in C57BL/6 mouse lung at 30 mg/kg, ip measured at 0.25 hrs; type: ADME, organism-based; details: in vivo; how it was run: as §4
[36] = Drug level in C57BL/6 mouse lung at 30 mg/kg, ip measured at 1 hrs; type: ADME, organism-based; details: in vivo; how it was run: as §4
[37] = Drug level in C57BL/6 mouse lung at 30 mg/kg, ip measured at 24 hrs; type: ADME, organism-based; details: in vivo; how it was run: as §4
[38] = Toxicity in C57BL/6 mouse assessed as effect on liver at 30 mg/kg, ip; type: organism-based; details: in vivo
[39] = Toxicity in C57BL/6 mouse assessed as effect on lungs at 30 mg/kg, ip; type: organism-based; details: in vivo

Sequence of Non-structural protein 1 (Influenza A virus (strain A/Puerto Rico/8/1934 H1N1)) (P03496 whole entry): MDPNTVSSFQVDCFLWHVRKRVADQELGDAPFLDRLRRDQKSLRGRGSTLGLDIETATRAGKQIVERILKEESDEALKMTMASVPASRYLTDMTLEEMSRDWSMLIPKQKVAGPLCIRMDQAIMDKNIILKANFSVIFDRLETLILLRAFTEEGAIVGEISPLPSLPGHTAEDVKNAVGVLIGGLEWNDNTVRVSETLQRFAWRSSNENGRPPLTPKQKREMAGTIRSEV
Sequence of Luciferin 4-monooxygenase (Photinus pyralis) (P08659 whole entry): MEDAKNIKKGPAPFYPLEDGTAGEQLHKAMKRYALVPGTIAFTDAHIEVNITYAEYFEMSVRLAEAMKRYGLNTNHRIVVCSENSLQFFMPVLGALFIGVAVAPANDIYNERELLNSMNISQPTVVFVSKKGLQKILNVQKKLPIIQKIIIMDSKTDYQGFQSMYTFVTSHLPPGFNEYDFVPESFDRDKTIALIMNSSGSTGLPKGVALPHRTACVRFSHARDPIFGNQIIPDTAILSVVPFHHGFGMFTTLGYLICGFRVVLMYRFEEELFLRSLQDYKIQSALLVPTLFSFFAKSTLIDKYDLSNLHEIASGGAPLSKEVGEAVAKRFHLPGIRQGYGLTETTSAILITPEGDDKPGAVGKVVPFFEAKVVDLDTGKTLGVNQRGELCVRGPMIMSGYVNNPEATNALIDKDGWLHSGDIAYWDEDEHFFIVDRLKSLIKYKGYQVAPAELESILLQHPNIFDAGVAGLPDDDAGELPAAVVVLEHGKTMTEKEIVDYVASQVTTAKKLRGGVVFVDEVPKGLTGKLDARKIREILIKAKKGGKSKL

For `COc1cc(-c2ccnc3c2c(C)nn3-c2ccc(C(F)(F)F)cc2)ccc1O`, the “fold change (FC)” value [1] was 128, the Activity [2] was “Non-Toxic” and the Activity [3] was “inactive”. For the same compound, the inhibition [4] was “Active”, the Activity [5] was “inactive” and the remaining at 0 min [6] was 100%. For the same compound, the Papp [7] was 2.3 nm/s, the TCID50 [8] was 1.6 µM and the Drug recovery [9] was 5%. For the same compound, the Drug recovery [10] was 9%, the Drug recovery [11] was 49% and the Tmax [12] was 0.25 h. For the same compound, the Cmax [13] was 2.437 µg/mL, the “beta t1/2” value [14] was 4.6 h and the AUC(0-t) [15] was 7.66 µg·h/mL. The Cmax [16] was 49.6 µg/mL, the Tmax [17] was 0.25 h and the Cmax [18] was 18.6 µg/mL. For the same compound, the half-life [19] was 4.5 h, the AUC(0-t) [20] was 53.9 µg·h/mL and the AUC(0-inf) [21] was 53.9 µg·h/mL. It also gave a concentration at 0.25 h [22] of 6.1 µM, a concentration at 1 h [23] of 5.12 µM and a concentration at 12 h [24] of 0.209 µM. For the same compound, the concentration at 24 h [25] was 0.02 µM, the Drug uptake [26] was 114014 nmol/kg and the Drug uptake [27] was 124197 nmol/kg. It also gave a Drug uptake [28] of 62599 nmol/kg, a Drug uptake [29] of 44487 nmol/kg and a Drug uptake [30] of 18413 nmol/kg. It also gave a Drug uptake [31] of 5058 nmol/kg, a Drug uptake [32] of 1984 nmol/kg and a Drug uptake [33] of 224 nmol/kg. The Drug uptake [34] was 23 nmol/kg, the Drug uptake [35] was 46490 nmol/kg and the Drug uptake [36] was 26592 nmol/kg. The Drug uptake [37] was 168 nmol/kg, the Activity [38] was “Non-Toxic” and the Activity [39] was “Non-Toxic”.
